We go through eight compounds from ChEMBL document CHEMBL1671778, “Synthesis and serotonin transporter activity of 1,3-bis(aryl)-2-nitro-1-propenes as a new class of anticancer agents” (Bioorg Med Chem, 2011).

Data set [1] deals with PBMC. Briefly: Cytotoxicity against human PBMC cells assessed as decrease in cell viability 10 or 50 uM after 24 hrs Alamar blue assay. It counts as cell-based. In a few lines:
(§1)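 1-5x10^4 cells/200 µl given 10 or 50 µM for 24 h (MUTU-I, MDA-MB231, PBMC) or […]. Alamar Blue at 37 °C in the dark 4-6 h, then fluorescence read with 544/590 nm. Media-only background subtracted; untreated cells set as 100% viability. Mean of six points (triplicate, two independent days). PBMCs from a healthy donor, isolated by ficoll density separation.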

Data set [2] in a line: Antiproliferative activity against human chemosensitive MUTU-I cells after 24 hrs Alamar blue assay. It counts as functional, cell-based. In a few lines:
(§2)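 Alamar Blue viability: 1-5x10^4 cells/well treated 24 h, then Alamar Blue (pre-warmed) 4-6 h at 37 °C in the dark. Fluorescence read at 590 nm (excitation 544 nm), background of medium plus dye subtracted, untreated cells = 100% viability. Miconazole 10 µM as cell-death control. Range 1 µM-1 mM, triplicate on two independent days. pEC50 from non-linear sigmoidal regression.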
A general note: The colour change of resazurin is a common sign of viable cells or microbes.

The test system of data set [3] is DG-75. In words: Antiproliferative activity against human DG75 cells after 24 hrs Alamar blue assay. Format: functional, cell-based. The conditions noted are these: DG-75, 24 h. Put shortly: as §2
Data set [4] concerns SH-SY5Y. In words: Antiproliferative activity against human SH-SY5Y cells after 24 hrs Alamar blue assay. It counts as functional, cell-based. In a few lines: as §2
In data set [5] the test system is MUTU-I. Briefly: Induction of apoptosis in human chemosensitive MUTU-I cells assessed as chromatin condensation and membrane bledding at 10 uM after 8 hrs. It counts as functional, cell-based. In a few lines: (§3)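 Cells at 3x10^5 cells/mL exposed for 4 h or 8 h. 150 µl aliquots were cytocentrifuged onto slides (500 ×g, 2 min), air-dried, methanol-fixed, and stained with eosin Y and methylene blue. Morphology was examined by light microscopy at 60x.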

The target in data set [6] is T1, Sodium-dependent serotonin transporter (Homo sapiens, UniProt P31645). The conditions noted are these: HEK293, at 1 µM.
Target sequence in this assay (P31645 whole entry, looked up): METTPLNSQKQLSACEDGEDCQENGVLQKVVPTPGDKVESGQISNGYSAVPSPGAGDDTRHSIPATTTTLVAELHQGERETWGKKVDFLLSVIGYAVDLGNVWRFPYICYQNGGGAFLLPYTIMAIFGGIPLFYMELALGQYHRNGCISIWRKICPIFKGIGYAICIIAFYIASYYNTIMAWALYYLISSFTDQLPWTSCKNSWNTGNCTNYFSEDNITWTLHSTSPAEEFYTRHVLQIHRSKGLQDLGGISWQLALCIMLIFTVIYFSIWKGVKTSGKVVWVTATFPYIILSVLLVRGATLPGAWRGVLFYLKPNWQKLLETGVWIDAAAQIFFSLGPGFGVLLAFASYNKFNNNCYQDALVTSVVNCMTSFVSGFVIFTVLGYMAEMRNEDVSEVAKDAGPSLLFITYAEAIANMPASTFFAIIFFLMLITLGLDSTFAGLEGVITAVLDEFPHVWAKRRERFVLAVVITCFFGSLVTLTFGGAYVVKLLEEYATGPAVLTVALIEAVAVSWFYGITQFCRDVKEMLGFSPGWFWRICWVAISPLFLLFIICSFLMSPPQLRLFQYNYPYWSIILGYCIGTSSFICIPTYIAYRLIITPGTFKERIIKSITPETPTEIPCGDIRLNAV
The target of data set [7] is T1, Sodium-dependent serotonin transporter. The note with it: HEK293, at 100 µM.
Target sequence in this assay (P31645 whole entry, looked up): as above
Data set [8] has as its system MUTU-I. In words: Induction of apoptosis in human chemosensitive MUTU-I cells assessed as chromatin condensation and membrane bledding at 10 uM after 4 hrs. Format: functional, cell-based. In a few lines: as §3
Data set [9] deals with Tubulin (Homo sapiens) (UniProt P68371+Q9H4B7+P0DPH7+P68366+Q13509+Q71U36+P04350+Q3ZCM7+P07437+P68363+Q9BQE3+Q6PEY2+Q13885+Q9BVA1+Q9BUF5). In words: Inhibition of tubulin polymerisation in human chemosensitive MUTU-I cells after 30 mins. It counts as cell-based.
Data set [10] has as its system MUTU-I. Briefly: Induction of apoptosis in human chemosensitive MUTU-I cells assessed as caspase 3/7 activation at 10 uM after 5 hrs. It counts as functional, cell-based. Put shortly:
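Caspase 3/7 activity by homogeneous fluorogenic kit: 0.5x10^5 cells exposed to compound (10 µM) for 5 h, then 100 µl Z-DEVD-R110 substrate added. After 2 h, cleaved substrate measured at 521 nm (excitation 499 nm).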

Data set [11] relates to MUTU-I. Briefly: Induction of apoptosis in human chemosensitive MUTU-I cells assessed as caspase 3/7 activation at 10 uM after 4 hrs. It counts as functional, cell-based.
The subject of data set [12] is MUTU-I. In words: Induction of apoptosis in human chemosensitive MUTU-I cells assessed as induction of PARP cleavage at 10 uM after 8 hrs. Format: functional, cell-based. In a few lines: (§4)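 PARP cleavage by Western blot: 5x10^6 cells pelleted (500 ×g, 5 min), washed, and lysed in Laemmli buffer with protease inhibitors. Lysates run on 8% SDS-PAGE, transferred to PVDF, and probed with anti-PARP detecting full-length 113 kDa and cleaved 85 kDa forms. HRP secondary antibody, chemiluminescence detection.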

In data set [13] the target is T2, Tyrosine-protein phosphatase non-receptor type 1 (Homo sapiens) (UniProt P18031).
T2 sequence (whole entry): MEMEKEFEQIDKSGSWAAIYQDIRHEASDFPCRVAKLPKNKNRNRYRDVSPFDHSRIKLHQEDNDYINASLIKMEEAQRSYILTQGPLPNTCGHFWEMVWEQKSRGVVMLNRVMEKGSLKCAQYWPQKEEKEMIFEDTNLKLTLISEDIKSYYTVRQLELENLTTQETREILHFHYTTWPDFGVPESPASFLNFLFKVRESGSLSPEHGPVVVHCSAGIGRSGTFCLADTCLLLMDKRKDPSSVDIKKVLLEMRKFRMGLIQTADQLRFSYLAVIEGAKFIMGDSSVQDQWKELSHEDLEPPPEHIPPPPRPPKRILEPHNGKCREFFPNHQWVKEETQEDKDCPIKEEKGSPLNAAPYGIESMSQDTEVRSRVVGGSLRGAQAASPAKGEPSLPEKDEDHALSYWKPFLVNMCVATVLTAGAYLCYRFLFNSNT
Briefly: Inhibition of human recombinant PTP1B in chemosensitive MUTU-I cells after 30 mins. It counts as cell-based. In a few lines:
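Recombinant PTP1B expressed in E. coli, incubated with compound and a phosphopeptide substrate for 30 min at 30 °C. Released phosphate detected by malachite green at 620 nm and quantified against a phosphate standard curve. Suramin as positive control.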

The subject of data set [14] is MUTU-I. Briefly: Induction of apoptosis in human chemosensitive MUTU-I cells assessed as induction of PARP cleavage at 10 uM after 4 hrs. Format: functional, cell-based. Put shortly: as §4
Data set [15] in a line: Induction of apoptosis in human chemosensitive MUTU-I cells assessed as accumulation at pre-G1 phase at 10 uM by propidium iodide FACS analysis. Format: functional. In a few lines: (§5)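 750,000 MUTU-I cells per sample treated for the stated time, then harvested (300 ×g, 5 min), washed in ice-cold PBS and fixed overnight at 4 °C in 70% ethanol. Stained with RNase A and propidium iodide, 30 min at 37 °C in the dark. Flow cytometry counted 10,000 gated cells for cell-cycle phases. Taxol 10 µM as positive control.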

Data set [16] relates to MUTU-I. Briefly: Induction of apoptosis in human chemosensitive MUTU-I cells assessed as accumulation at G2/M phase after 2 to 8 hrs by propidium iodide FACS analysis relative to taxol. It counts as functional, cell-based. Put shortly:
as §5
On the technique in general: In flow cytometry, cells or beads pass a laser one at a time.

The subject of data set [17] is HEK293. Briefly: Cytotoxicity against human HEK293 cells assessed as decrease in cell viability after 48 hrs neutral red dye assay. It counts as functional, cell-based. The conditions noted are these: HEK293, 48 h. Put shortly:
(§6)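 5x10^4 cells/well grown to sub-confluence (24-36 h), then exposed to compound 48 h. Neutral red dye 3+1 h, solubilised in 50% ethanol/1% acetic acid, absorbance 540 nm (690 nm background). Viability as percent of vehicle-treated cells; pEC50 by non-linear sigmoidal regression over 4 concentrations, triplicate on two independent days. Controls 30 mM sodium azide, 2% Triton-X. HEK293-hSERT cells kept in Geneticin, used up to 30 passages.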

Data set [18] deals with SH-SY5Y. Briefly: Cytotoxicity against human SH-SY5Y cells expressing human SERT assessed as decrease in cell viability after 48 hrs neutral red dye assay. Format: functional, cell-based.
Data set [19] relates to HEK293. In words: Cytotoxicity against human HEK293 cells expressing human SERT assessed as decrease in cell viability after 48 hrs neutral red dye assay. The conditions noted are these: HEK293, 48 h. It counts as functional, cell-based. In a few lines: as §6
The subject of data set [20] is DG-75. In words: Induction of apoptosis in human chemoresistant DG75 cells assessed as formation of apoptotic bodies by propidium iodide FACS analysis. Format: functional, cell-based.
In data set [21] the test system is DG-75. In words: Cytotoxicity against human chemoresistant DG75 cells expressing SERT assessed as decrease in cell viability 10 or 50 uM after 72 hrs Alamar blue assay. It counts as functional, cell-based. The note with it: for EC50: DG-75, 72 h. In a few lines: as §1
The nature of data set [22]: Induction of apoptosis in human chemosensitive MUTU-I cells assessed as formation of apoptotic bodies by propidium iodide FACS analysis. It counts as functional, cell-based.
Data set [23] concerns MDA-MB-231. Briefly: Cytotoxicity against human MDA-MB-231 cells assessed as decrease in cell viability 10 or 50 uM after 24 hrs Alamar blue assay. Format: functional, cell-based. In a few lines: as §1
Data set [24] has as its target T1, Sodium-dependent serotonin transporter. In words: Inhibition of [3H]-serotonin reuptake at human SERT expressed in HEK293 cells after 15 to 20 mins by fluorescence neurotransmitter transporter assay. Format: cell-based.
Target sequence in this assay (P31645 whole entry): as the sequence (P31645 whole entry, looked up) above
A short description of data set [25]: Cytotoxicity against human chemosensitive MUTU-I cells expressing SERT assessed as decrease in cell viability 10 or 50 uM after 24 hrs Alamar blue assay.

Calls of active or inactive are those of the source. The calls are words filed in the database; no cut-off is given here.

What is called EC50 is the concentration that produces a half-maximal response. Consider `NC(Cc1ccc(Cl)cc1)Cc1ccc(Cl)cc1`, for which the Activity result in data set [1] is “Toxic”. Moreover, the EC50 was 0.158 µM in data set [2], 25.1 µM in data set [3] and 5.01 µM in data set [4].

What is called inhibition is the relative decrease from the control value, in per cent. In the case of `CSc1ccc(/C=C(/Cc2ccc(SC)cc2)[N+](=O)[O-])cc1`, the result in data set [5], in data set [8], in [10], in data set [11], in data set [12] and in data set [14] was Active. Further, the outcome in [16] was Active. For the same compound, the inhibition in data set [6] turned out to be 25%; in data set [7], 18%. The concentration giving a half-maximal response (EC50) in data set [2] was 3.16 µM; in [3], 39.8 µM; in data set [4], 20 µM. Besides, the inhibition result in data set [9] and in data set [13] was “inactive” each time. Besides, in data set [15], the Activity was 50%.

As usually defined, the IC50 is the concentration at which inhibition is half-maximal. On to `CSc1ccc(CC(Cc2ccc(SC)cc2)NC=O)cc1`, for which the Activity result in data set [1] is on record as “Non-toxic”. The inhibition in data set [6] is 5%; in [7] it was 85%. Also, the EC50 is more than 10000 µM in data set [17]; 31.6 µM in [18]; 100 µM in data set [19]; 10 µM in data set [20]; 31.6 µM in [21]; 5010 µM in [3]. Further, the EC50 is 31.6 µM in data set [4] and 13 µM in data set [22]. Further, the outcome in [21] and in data set [23] was Active. Moreover, in data set [24], the half-maximal inhibitory concentration (IC50) worked out at 15.7 µM.

As for `O=[N+]([O-])/C(=C\c1ccc(Cl)cc1)Cc1ccc(Cl)cc1`, the result in [5], in data set [8], in [10], in data set [11], in data set [12] and in [14] was Active. The result in data set [16] was Active. Further, the inhibition in data set [6] is 0%; in [7], 23%. The EC50 in data set [2] was 1 µM; in [3], 12.6 µM; in data set [4] it was 2.51 µM. For the same compound, the inhibition result in data set [9] and in data set [13] was “inactive” throughout. In addition, the Activity in data set [15] amounted to 41%.

With `COc1ccc(/C=C(/Cc2ccc(OC)cc2)[N+](=O)[O-])cc1`, the result in data set [5], in data set [8], in [10], in data set [11], in [12] and in [14] was Active. Also, the outcome in data set [16] was Active. In addition, the inhibition in data set [6] was determined as 25%; in data set [7] it was 10%. In addition, the EC50 in data set [2] was 2.51 µM; in data set [3], 12.6 µM; in data set [4] it was 12.6 µM. In addition, the inhibition result in data set [9] and in data set [13] was “inactive” in each case. Moreover, in [15], the Activity is on record as 32%.

With `CC(=O)O[C@H]1C(=O)[C@@]2(C)[C@H]([C@H](OC(=O)c3ccccc3)[C@]3(O)C[C@H](OC(=O)[C@H](O)[C@@H](NC(=O)c4ccccc4)c4ccccc4)C(C)=C1C3(C)C)[C@]1(OC(C)=O)CO[C@@H]1C[C@@H]2O` [PACLITAXEL], the outcome in [8], in data set [11] and in [14] was inactive. In data set [25], the IC50 is 0.01 µM.

For `O=[N+]([O-])/C(=C\c1ccc2c(c1)OCO2)Cc1ccc2c(c1)OCO2`, the outcome in data set [5], in [8], in [10], in data set [11], in data set [12] and in [14] was Active. Moreover, in [16], the result was Active. Also, the inhibition in [6] is 15%; in [7], 36%. Moreover, the concentration for a half-maximal effect (EC50) in data set [17] is 7.94 µM; in [18] it was 15.8 µM; in data set [2], 3.16 µM; in data set [19], 12.6 µM; in [21] it was 1 µM; in [3], 50.1 µM. Besides, in [4], the EC50 is 31.6 µM. The inhibition result in data set [9] and in [13] was “inactive” in each case. Also, the Activity in data set [15] is on record as 30%.

`CSc1ccc(CC(N)Cc2ccc(SC)cc2)cc1`: the Activity entry in data set [1] is “Toxic”. The results for the inhibition in data set [6] and in [7] were 50% and 98%, respectively. Further, the half-maximal effective concentration (EC50) is 20 µM in [17]; 20 µM in data set [18]; 12.6 µM in data set [2]; 31.6 µM in data set [19]; 25.1 µM in [21]; 25.1 µM in [3]. In data set [4], this compound gave an EC50 of 12.6 µM. This compound came in with a half-inhibitory concentration (IC50) in data set [24] of 2.5 µM.
